In the library only some 2% were active in any assay of this set; here they are far more common.
T cruzi inh – blocks replication of Trypanosoma cruzi. hit rate 1.4% among 300,000. T. cruzi beta-gal in NIH3T3, luminescence, 90 h. AID 1885. inhibition, % (test concentration not listed);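 active = mean inhibition across valid replicates above about 55%, limit read from the data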;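 also: signal also drops with host cell toxicity which is not excluded here; 0% = plate median of DMSO wells and 100% = zero luminescence signal; higher percent means less beta-gal luminescence so fewer parasites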
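Incubation – ≥90 h infection period, 3 h prior cell attachment · System – NIH/3T3 fibroblasts plus reporter T. cruzi · Doses – compound pinned at 50 nL/well, DMSO · Read-out basis – percent inhibition of parasite-derived β-gal signal · Signal – luminescent β-galactosidase signal after 60 min lysis · Also added – 5000 T. cruzi trypomastigotes/well · Medium – Low-serum DMEM with 2% FBS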
ARNT-TACC3 inh – ARNT/TACC3 interaction disruption | AlphaScreen His-ARNT PAS-B/GST-TACC3 binding, luminescence; TACC3 fragment carries E629A point mutation | inhibition, % at 9.99 µM | Q9Y6A5 | hit rate 0.66% among 390,000;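 active = mean inhibition of replicates at least 50% and at least half of replicates each reaching 50%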;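 also: 0% = complete ARNT plus TACC3 wells and 100% = ARNT alone without TACC3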
AI-2 QS mod – modulators of Vibrio harveyi AI-2 quorum sensing system; Vibrio harveyi JMH597 AI-2 luminescence/OD600 ratio, 9 h; active compounds read low; strain lacks LuxN and CqsS sensors; 0 = neutral-control median; activity change, % at 7.5 µM; hit rate 0.4% among 300,000; in the data active = activity change below about -75%, passing the limit was not always enough;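 also: luminescence divided by OD600 gain over 9 h not by final OD600 alone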
HIF activator – HIF pathway transcriptional activation; U2OS HRE-luciferase reporter, luminescence; normalized: DMSO 0%, desferrioxamine 100%; activation, % at 7.5 µM (by protocol); hit rate 0.32% among 300,000; AID 1910;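 active = mean activation of at least 10% of the iron chelator positive control signal, with at least half of replicates also reaching 10%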
Starred values were filed as active, the others as inactive; ? = inconclusive; nt = no result given; ! = not confirmed by another sample.

SMILES	T cruzi inh	ARNT-TACC3 inh	AI-2 QS mod	HIF activator
O=C(NNC(=O)c1ccc([N+](=O)[O-])o1)c1ccccc1	58*	-3	?	0
C[C@@H]1CN([C@H](C)CO)C(=O)c2cc(NC(=O)CCC(F)(F)F)ccc2O[C@@H](C)CCCCO[C@@H]1CN(C)C(=O)NC1CCCCC1	nt	0	nt	nt
Cc1cc(NC(=O)c2ccc(S(=O)(=O)N(C)CC3CCCO3)cc2)no1 (centres undefined)	-4	2	16	0
O=C(COc1ccc(Cl)cc1)NCCCn1ccnc1	-7	47*	9	0
C[C@H](CO)N1C[C@H](C)[C@@H](CN(C)C(=O)Nc2ccc(F)cc2)Oc2ccc(NC(=O)Cc3ccccc3)cc2C1=O	nt	-4	nt	nt
O=C(CCN1CCN(C/C=C/c2ccccc2)CC1)Nc1ccccc1	56*	5	21	0
Cn1cc(CN2CCC(C(=O)Nc3cccc(-c4cscn4)c3)CC2)cn1	7	-1	2	73*
Clc1ccc(C[n+]2cc(-c3ccccc3)n3c2CCC3)cc1Cl	59*	5	8	0
CCOC(=O)c1sc(-c2ccccc2)cc1NC(=O)Nc1ccccc1	55*	-3	2	-1
Cc1ccc(S(=O)(=O)n2ccc3c(OCCOCCNCc4ccc(F)cc4)cccc32)cc1	55*	1	14	1
CC(=O)N(C(C)=O)c1ncnc2c1c(-c1ccc(Cl)cc1)nn2C(C)(C)C	61*	-7	10	0
COc1ccc(-n2nc([N+](=O)[O-])c(=NCCc3ccccc3)n2O)cc1	31	-4	37	1
CCOc1ccc(Br)cc1C1C(C(=O)OC)=C(N)Oc2cc(N(C)C)ccc21 (centres undefined)	69*	2	29	1
Cc1ccc(S(=O)(=O)N(C)C[C@H]2OCCCC[C@H](C)Oc3ccc(NC(=O)Nc4c(C)noc4C)cc3C(=O)N([C@H](C)CO)C[C@H]2C)cc1	nt	-1	nt	nt
Cc1nc2c(C(=O)NCc3ccco3)cnn2c(C)c1Cc1ccc(F)cc1Cl	74*	8	5	0
CCOc1ccc(CN2CCN(CC3=Cc4cccc(OC)c4OC3)CC2CCO)cc1 (centres undefined)	56*	-8	4	0
O=C(C[C@@H]1CC[C@H](NC(=O)Nc2ccc(C(F)(F)F)cc2)[C@@H](CO)O1)NCc1cc(F)cc(F)c1	nt	0	nt	nt
COc1ccc(NC(=S)NC(NC(=O)c2cccc(Cl)c2)C(Cl)(Cl)Cl)c([N+](=O)[O-])c1 (centres undefined)	73*	-12	12	0
C[C@@H](NC(=O)C[C@@H]1CC[C@H](NC(=O)c2cccnc2)[C@@H](CO)O1)c1ccccc1	nt	27	nt	nt
CCN(CC)CCN1C(=O)Cn2c(C)c(C)c3cccc1c32	69*!	0	-4	0
Oc1ccc(Br)cc1/C=N/Nc1nc(N2CCCCC2)nc(N2CCOCC2)n1	74*	nt	6	0
CCSc1nnc(NC(=O)Cn2cnc3ccccc3c2=O)s1	-1	-6	-81*	0
Cn1cccc1/C=N\NC(=O)c1cncc(Br)c1	-6	nt	7	0
COc1cc2oc3ccc(C#Cc4ccccn4)cc3c(=O)c2cc1OC	59*	-9	16	1
COc1cccc(NC(=S)N(CCCN2CCOCC2)Cc2cn(C)c3ccccc23)c1	-8	-2	36	351*
SMILES	T cruzi inh	ARNT-TACC3 inh	AI-2 QS mod	HIF activator
O=C(NCc1ccco1)C12CC3CC(CC(C3)C1)C2	-4	5	10	0
COC(=O)c1cccc(NC(=O)NC(=O)c2ccccc2Cl)c1	-2	-7	1	-4
CCC1C/C(=C\c2cc(OC)c(OC)cc2OC)C(=O)/C(=C/c2cc(OC)c(OC)cc2OC)C1 (centres undefined)	53	4	14	3
Cc1ccc(NC2=C/C(=N\S(=O)(=O)c3cccs3)c3ccccc3C2=O)c(C)c1	57*	-2	29	-32
Cc1ccc(NC(=O)/C(=C\c2ccc([N+](=O)[O-])cc2)NC(=O)c2ccccc2)cc1	-5	-6	39	-23
NC(N)=N/N=C/c1cccc(Cl)c1Cl	55*	3	7	-1
Cc1ccc(S(=O)(=O)N2C[C@@H](O)COC[C@H]3O[C@@H](CC(=O)N[C@@H]4CCN(Cc5ccccc5)C4)CC[C@@H]32)cc1	nt	11	nt	nt
CCc1cccc(CC)c1NC(=O)CN(CC(=O)O)CC(=O)O	nt	18	nt	nt
O=C1C(Nc2ccc(O)cc2)=C/C(=N/S(=O)(=O)c2cccs2)c2ccccc21	58*	67*	10	-8
OC(COc1ccc(OCC(O)CN2CCN(Cc3ccccc3)CC2)cc1)CN1CCN(Cc2ccccc2)CC1 (centres undefined)	65*	nt	5	0
CO[C@H]1CN(C)C(=O)c2cc(NS(=O)(=O)c3ccccc3Cl)ccc2OC[C@@H](C)NC[C@H]1C	nt	-11	nt	nt
Cc1noc(C)c1NC(=O)Nc1ccc2c(c1)C(=O)N([C@@H](C)CO)C[C@H](C)[C@@H](CN(C)S(=O)(=O)c1cn(C)cn1)OCCCC[C@@H](C)O2	nt	-4	nt	nt
COc1ccc(-c2c[n+]3c(n2-c2ccc(C)cc2)CCCCC3)cc1	60*	-2	15	0
Cc1ccc(S(=O)(=O)CC(=O)N(CCCN(C)C)c2nc3ccc(C)cc3s2)cc1	65*	4	29	-2
C[C@@H]1CN([C@@H](C)CO)C(=O)Cc2cc(NC(=O)Nc3ccccc3)ccc2O[C@H]1CN(C)Cc1ccccc1	nt	9	nt	nt
Cc1c(C(=O)N/N=C/c2c(O)ccc3ccccc23)nnn1-c1nonc1N	27	-10	-2	8
COc1ccc(Cc2nnc(N/N=C/c3ccc(O)cc3O)[nH]c2=O)cc1OC	-14	62*	-6	0
c1ccc(COc2ccc(OCCN3CCCCC3)cc2)cc1	41	nt	20	1
O=C(N/N=C\c1ccc([N+](=O)[O-])s1)C1COc2ccccc2O1 (centres undefined)	16	31	-86*	1
COc1ccc(C(=O)N/C(=C\c2cn(C)c3ccccc23)C(=O)N2CCN(C)CC2)cc1	-2	9	-1	0
COc1ccc2[nH]c(=O)c(CN(Cc3ccco3)C(c3nnnn3Cc3ccccc3)C(C)C)cc2c1 (centres undefined)	76*	-25	15	1
COc1cccc(C2C3=C(N=c4s/c(=C\c5ccccc5O)c(=O)n42)c2ccccc2CC3)c1OC (centres undefined)	-9	nt	7	616*
CC(=O)c1cccc(CN2CCCC(CCC(=O)NCc3ccc(F)c(F)c3)C2)c1 (centres undefined)	76*	-6	-1	0
C=CCn1c(SCC(=O)N2CC(=O)Nc3ccccc32)nc2scc(-c3ccccc3)c2c1=O	17	nt	17	2
C[C@@H]1CN([C@H](C)CO)C(=O)CCCn2cc(nn2)CO[C@@H]1CN(C)S(=O)(=O)c1ccccc1F	nt	-4	nt	nt
SMILES	T cruzi inh	ARNT-TACC3 inh	AI-2 QS mod	HIF activator
Cc1noc(C)c1S(=O)(=O)N(C)C[C@H]1Oc2c(NC(=O)C3CC3)cccc2C(=O)N([C@H](C)CO)C[C@H]1C	nt	-3	nt	nt
CCOc1ccc(CN2CCN(Cc3cc4ccccc4[nH]3)CC2CCO)cc1 (centres undefined)	60*	nt	-25	0
CCOc1ccc2[nH]cc(S(=O)(=O)c3ccc(F)cc3)c(=O)c2c1	-1	7	25	0
COc1ccc(NC(=O)c2cccs2)cn1	4	1	19	19*
COc1cccc(/C=N/Nc2nnc(C)n2N)c1O	-14	58*	23	4
O=S(=O)(Nc1cccc(F)c1)c1cccc2nsnc12	1	10	-3	0
O=S(=O)(N[C@H]1CC[C@H](CCn2cc(-c3cccnc3)nn2)O[C@H]1CO)c1ccccc1	nt	-5	nt	nt

High-throughput results from PubChem.
